Measurements reported in ChEMBL document CHEMBL1155580, “Chemical constituents of Clausena excavata: isolation and structure elucidation of novel furanone-coumarins with inhibitory effects for tumor-promotion” (J Nat Prod, 2000).

How the values were obtained:
Format in all cases: cell-based
Raji [1] = experiment: Inhibition of 12-O-tetradecanoylphorbol-13-acetate-induced EBV-early antigen activation in human Raji cells assessed as EA activation at 32 nmol relative to 12-O-tetradecanoylphorbol-13-acetate; design: scale not given: the % may be the effect or the level left; details: human gammaherpesvirus 4
In short: (§1)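 Raji cells at 10^6 cells/mL resuspended in RPMI 1640 with 10% FCS, 4 mM n-butyric acid as inducer and 32 pmol TPA (20 ng/mL in DMSO), plus test agent in DMSO (32, 16, 3.2 or 0.32 nmol). Held 37 °C for 48 h. EA-positive cells scored blind, at least 500 cells per assay. Values are % of the TPA positive control (100%), ± s.d.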

Raji [2] = experiment: Inhibition of 12-O-tetradecanoylphorbol-13-acetate-induced EBV-early antigen activation in human Raji cells assessed as EA activation at 16 nmol relative to 12-O-tetradecanoylphorbol-13-acetate; design: scale not given: the % may be the effect or the level left; details: human gammaherpesvirus 4; in short: as §1
Raji [3] = experiment: Inhibition of 12-O-tetradecanoylphorbol-13-acetate-induced EBV-early antigen activation in human Raji cells assessed as EA activation at 3.2 nmol relative to 12-O-tetradecanoylphorbol-13-acetate; design: scale not given: the % may be the effect or the level left; details: human gammaherpesvirus 4; in short: as §1
Raji [4] = experiment: Inhibition of 12-O-tetradecanoylphorbol-13-acetate-induced EBV-early antigen activation in human Raji cells assessed as EA activation at 0.32 nmol relative to 12-O-tetradecanoylphorbol-13-acetate; design: scale not given: the % may be the effect or the level left; details: human gammaherpesvirus 4; in short: as §1
[5] = Cytotoxicity against human Raji cells assessed as cell viability at 32 nmol by trypan blue staining; details: read-out: Activity
In short: (§2)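 Raji cells grown to 10^6 cells/mL, pelleted and resuspended in RPMI 1640 with 10% FCS, 4 mM n-butyric acid and 32 pmol TPA (20 ng/mL). Test agent added in DMSO at mole ratios to TPA (1000 = 32 nmol, 500 = 16 nmol, 100 = 3.2 nmol, 10 = 0.32 nmol). Incubated 37 °C for 48 h. Viability counted by hemocytometer with Trypan Blue.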

[6] = Cytotoxicity against human Raji cells assessed as cell viability at 16 nmol by trypan blue staining; details: read-out: Activity; in short: as §2
[7] = Cytotoxicity against human Raji cells assessed as cell viability at 3.2 nmol by trypan blue staining; details: read-out: Activity; in short: as §2
[8] = Cytotoxicity against human Raji cells assessed as cell viability at 0.32 nmol by trypan blue staining; details: read-out: Activity; in short: as §2

SMILES | Activity (Raji [1]) | Activity (Raji [2]) | Activity (Raji [3]) | Activity (Raji [4]) | viability at 32 nmol [5] | viability at 16 nmol [6] | viability at 3.2 nmol [7] | viability at 0.32 nmol [8]
CC1(O)CC(CC2(C)OC2COc2ccc3ccc(=O)oc3c2)OC1=O (stereo not given) [CLAUSLACTONE H] | 25.1% | 60.4% | 88.4% | 100% | 60% | > 80% | > 80% | > 80%
COc1ccc2ccc(=O)oc2c1 [HERNIARIN] | 0% | 71.7% | 100% | 100% | 30% | 60% | > 80% | > 80%
C/C(=C\COc1ccc2ccc(=O)oc2c1)CC1CC(O)(CO)C(=O)O1 (stereo not given) [CLAUSLACTONE I] | 20.6% | 54.3% | 82.5% | 100% | 60% | > 80% | > 80% | > 80%
CC(O)(CC1CC(O)(CO)C(=O)O1)C1COc2ccc3ccc(=O)oc3c2O1 (stereo not given) [CLAUSLACTONE C] | 10.3% | 46.9% | 80.1% | 95.3% | 60% | > 80% | > 80% | > 80%
C=C1CC(C/C(C)=C/COc2ccc3ccc(=O)oc3c2O)OC1=O (stereo not given) [CLAUSLACTONE E] | 22.4% | 58.8% | 86.2% | 100% | 60% | > 80% | > 80% | > 80%
CC1(O)CC(CC(C)(O)C2COc3ccc4ccc(=O)oc4c3O2)OC1=O (stereo not given) [CLAUSLACTONE B] | 17.1% | 50.5% | 82.7% | 100% | 60% | > 80% | > 80% | > 80%
C=C1CC(CC(C)(O)C2COc3ccc4ccc(=O)oc4c3O2)OC1=O (stereo not given) [CLAUSLACTONE A] | 26.4% | 59.2% | 85.2% | 100% | 60% | > 80% | > 80% | > 80%
C=C1CC(CC2(C)OC2COc2ccc3ccc(=O)oc3c2)OC1=O (stereo not given) [CLAUSLACTONE F] | 29.3% | 62.7% | 89.6% | 100% | 60% | > 80% | > 80% | > 80%
CC1(CC2C=C(CO)C(=O)O2)OC1COc1ccc2ccc(=O)oc2c1 (stereo not given) [CLAUSLACTONE J] | 27.4% | 65.8% | 85.2% | 100% | 60% | > 80% | > 80% | > 80%
CC(O)(CC1C=C(CO)C(=O)O1)C1COc2ccc3ccc(=O)oc3c2O1 (stereo not given) [CLAUSLACTONE D] | 19.6% | 52.3% | 84.8% | 100% | 60% | > 80% | > 80% | > 80%
